ChEMBL document CHEMBL1121428, “Derivatives of 11-(1-piperazinyl)-5H-pyrrolo[2,1-c][1,4]benzodiazepine as central nervous system agents” (1980)
Calls of active or inactive are those of the source. The calls are words filed in the database; no cut-off is given here.

Assays:
[1] = test system: Mus musculus; assay: Intraperitoneal dose required for antagonism of d-amphetamine lethality in grouped mice (GAL); type: functional; settings: ip
Outline: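 Mice housed in groups received drug intraperitoneally and were scored for protection against d-amphetamine-induced lethality. There were 5 to 10 animals per dose group. The ED50 was the dose protecting 50% of mice. 95% confidence limits came from Finney's arc-sine transformation method.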

[2] = test system: Mus musculus; assay: Minimum effective dose was measured orally by antagonism of tetrabenazine-induced depression in mice(po); inact means compound is inactive.; type: functional, organism-based
Outline: (§1)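 Mice given tetrabenazine to induce depression; test agent given orally to look for antagonism of that depression. The value is the minimum effective dose. Each test group held 5 to 10 animals. The protocol is the same as in the group's earlier publications.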

[3] = test system: Rattus norvegicus; assay: Estimated oral dose depressing motor activity by 50% in rats(po); type: functional
Outline: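 Rats dosed orally; spontaneous motor activity recorded. The value is the estimated dose that lowers motor activity by 50%. Each test group held 5 to 10 animals. The protocol is the same as in the authors' earlier reports.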

[4] = test system: Mus musculus; assay: Minimum effective dose was measured orally by antagonism of tetrabenazine-induced depression in mice(po); type: functional; settings: read-out: MED; outline: as §1
[5] = test system: Mus musculus; assay: Oral dose required for antagonism of d-amphetamine lethality in grouped mice (GAL); type: functional
Outline: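 Drug was given orally to grouped mice challenged with d-amphetamine, and survival (protection from lethality) was recorded. Each test group had 5 to 10 animals. The result is an ED50 with 95% confidence limits, calculated by the arc-sine transformation method of Finney.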

Question: With `CN1CCN(C2=Nc3cc(Cl)ccc3Cn3cccc32)CC1` as the compound, how does the ED50 [1] read?
Answer: 4 mg/kg

Question: And the MED [2]?
Answer: inactive

Question: And the MDD50 [3]?
Answer: 12 mg/kg

Question: What does the source list for `CN(C)CCCN1c2ccccc2CCc2ccccc21` [IMIPRAMINE]?
Answer: minimal effective dose [4]: 5 mg/kg; MDD50 [3]: >50 mg/kg

Question: How did the ED50 [1] turn out when `CN1CCN(C2=Nc3cc(Cl)ccc3Nc3ccccc32)CC1` [CLOZAPINE] was run?
Answer: 2.2 mg/kg

Question: What about the MED [2] of the same compound?
Answer: inactive

Question: What about the MDD50 [3] of the same compound?
Answer: 21 mg/kg

Question: With `CN(C)CCCN1c2ccccc2Sc2ccc(Cl)cc21` [CHLORPROMAZINE] as the compound, how does the ED50 [1] read?
Answer: 0.6 mg/kg

Question: What about the MED [2] of the same compound?
Answer: inactive

Question: What about the MDD50 [3] of the same compound?
Answer: 2.4 mg/kg

Question: For `c1ccc2c(c1)Cn1cccc1C(N1CCNCC1)=N2`, which ED50 [5] is on record?
Answer: 4.7 mg/kg

Question: And the minimal effective dose [4]?
Answer: 3.1 mg/kg

Question: Which ED50 [1] does the source give for `CN1CCN(C2=Nc3ccccc3Cn3cccc32)CC1` here?
Answer: 1 mg/kg

Question: And the MED [2]?
Answer: inactive

Question: What about the MDD50 [3] of the same compound?
Answer: 7 mg/kg

Question: Which results are given for `CN1CCN(C2=Nc3ccc(Cl)cc3Cn3cccc32)CC1`?
Answer: ED50 [1]: 16 mg/kg; MED [2]: inactive; MDD50 [3]: 50 mg/kg
